Measured values taken from ChEMBL document CHEMBL4823327, “New Selective Inhibitors of ERG Positive Prostate Cancer: ERGi-USU-6 Salt Derivatives” (ACS Med Chem Lett, 2021).
The source made the active and inactive calls. The calls are words filed in the database; no cut-off is given here.

Columns and labels:
[1] = target: Serine/threonine-protein kinase RIO2 (Homo sapiens) (UniProt Q9BVS4); experiment: Inhibition of RIOK2 in HUVEC at 0.05 to 0.25 uM; conditions: dose 0.05-0.25 µM
Method in brief: (§1)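 HUVEC (ERG-positive normal primary endothelial cells) were treated at the same doses as VCaP cells, over a 0–0.25 μmol/L range. Read-outs were cell growth and endogenous ERG and RIOK2 protein levels.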

VCaP = experiment: Cytotoxicity against human VCaP cells assessed as inhibition of cell growth after 120 hrs by Cell Glow […] assay; type: functional, cell-based
[2] = Toxicity in athymic nude mouse assessed as body weight loss at 200 mg/kg, ip administered twice a week for 4 weeks; type: organism-based; conditions: in vivo, 672 h
Method in brief: (§2)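 Athymic nude mice were split into five dose groups of 5 animals each: vehicle (90% PEG + 10% DMSO), 50, 100, 150 or 200 mg/kg in the same vehicle, given by injection. Survival and body weight were monitored through the study, with gross examination of major organs and the injection site. MTD was taken as the highest dose at which all animals survived.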

[3] = Toxicity in ip dose athymic nude mouse assessed as maximum tolerated dose administered twice a week for 4 weeks; type: organism-based; conditions: in vivo; method in brief: as §2
[4] = Toxicity in athymic nude mouse assessed as localized inflammation at 200 mg/kg, ip administered twice a week for 4 weeks; type: organism-based; conditions: in vivo, 672 h; method in brief: as §2
[5] = Toxicity in athymic nude mouse assessed as tissue and vasculature damage at 200 mg/kg, ip administered twice a week for 4 weeks; type: organism-based; conditions: in vivo, 672 h; method in brief: as §2
[6] = Toxicity in athymic nude mouse assessed as health deterioration at 100 mg/kg, ip administered twice a week for 4 weeks; type: organism-based; conditions: in vivo, 672 h; method in brief: as §2
HUVEC = experiment: Cytotoxicity against HUVEC assessed as inhibition of cell growth at 0.05 to 0.25 uM; type: cell-based; conditions: human, dose 0.05-0.25 µM; method in brief: as §1

Serine/threonine-protein kinase RIO2 (Homo sapiens), sequence (Q9BVS4 whole entry, looked up): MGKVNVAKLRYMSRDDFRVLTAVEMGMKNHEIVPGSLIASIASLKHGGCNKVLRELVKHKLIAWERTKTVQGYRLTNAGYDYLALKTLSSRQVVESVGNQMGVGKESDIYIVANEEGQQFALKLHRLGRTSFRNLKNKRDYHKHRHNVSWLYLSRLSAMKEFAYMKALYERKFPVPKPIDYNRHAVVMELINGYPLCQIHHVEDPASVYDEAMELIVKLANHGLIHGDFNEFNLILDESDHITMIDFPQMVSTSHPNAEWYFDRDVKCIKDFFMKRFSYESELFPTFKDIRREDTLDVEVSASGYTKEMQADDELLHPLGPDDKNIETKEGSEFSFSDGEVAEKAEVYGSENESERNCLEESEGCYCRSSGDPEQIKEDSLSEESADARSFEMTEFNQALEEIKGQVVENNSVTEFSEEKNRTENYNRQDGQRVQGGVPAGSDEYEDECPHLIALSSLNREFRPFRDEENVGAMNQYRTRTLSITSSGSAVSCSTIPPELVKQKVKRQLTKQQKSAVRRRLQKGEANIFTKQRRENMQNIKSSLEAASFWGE

SMILES	IC50 (VCaP; vcap) [µM]	MTD at 672 h [3] [mg/kg]	IC50 (VCaP; Homo sapiens, VCaP, 120 h) [µM]	further results
CN(C)c1ccc(/N=N/c2ccccn2)c(O)c1 [listing 1 of 3 here]	–	–	–	inhibition [1]: inactive
CN(C)c1ccc(/N=N/c2ccccn2)c(O)c1 [listing 2 of 3 here]	> 0.5	–	–	–
CN(C)c1ccc(/N=N/c2ccccn2)c(O)c1 [listing 3 of 3 here]	–	100	–	Activity [2]: Toxic; Activity [4]: Toxic; Activity [5]: Toxic; Activity [6]: Non-Toxic
Oc1ccc2ccccc2c1/N=N/c1nccs1	–	150	0.17	–
CN(C)c1ccc(/N=N/c2ccccn2)c(O)c1.CS(=O)(=O)O	0.089	–	–	Activity (HUVEC): Non-Toxic
CC(=O)C(=O)O.CN(C)c1ccc(/N=N/c2ccccn2)c(O)c1	–	–	> 0.5	–
